This assay deals with T1, Gonadotropin-releasing hormone receptor (Rattus norvegicus, UniProt P30969).
T1 sequence (P30969 whole entry): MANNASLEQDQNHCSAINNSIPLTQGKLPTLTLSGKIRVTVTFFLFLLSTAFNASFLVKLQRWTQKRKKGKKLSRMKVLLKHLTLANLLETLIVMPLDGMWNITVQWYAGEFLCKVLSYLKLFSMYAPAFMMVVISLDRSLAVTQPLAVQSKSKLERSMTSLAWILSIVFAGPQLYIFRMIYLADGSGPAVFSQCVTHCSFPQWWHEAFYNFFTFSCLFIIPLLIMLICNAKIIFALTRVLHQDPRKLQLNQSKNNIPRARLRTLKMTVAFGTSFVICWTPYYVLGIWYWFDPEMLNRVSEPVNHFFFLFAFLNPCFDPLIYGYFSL
In words: Inhibition of binding of radiolabeled histrelin to Gonadotropin-releasing hormone receptor (GnRHr) in rat pituitary gland membranes. The class given is cell membranes, Membrane. The method, boiled down: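 Rat anterior pituitary membranes (male and female glands equal numbers), homogenized in 0.32 M sucrose/aprotinin, 4000g pellet, diluted 15-fold in 10 mM Hepes, 0.2% BSA, pH 7.6. Filtration onto PEI-treated glass filters, scintillation counting. IC50 in nM, duplicate, n = 1.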
What is called IC50 is the midpoint of a concentration-inhibition curve. A lower IC50 goes with greater potency in that assay. For `CC(=O)Nc1ccc(C[C@H](NC(=O)[C@H](CO)NC(=O)[C@@H](Cc2cccnc2)NC(=O)[C@@H](Cc2ccc(Cl)cc2)NC(=O)[C@@H](Cc2ccc3ccccc3c2)NC(C)=O)C(=O)N[C@H](Cc2ccc(NC(C)=O)cc2)C(=O)N[C@@H](CC(C)C)C(=O)N[C@H](C(=O)N2CCC[C@H]2C(=O)N[C@H](C)C(N)=O)N(C)C(=O)CCNC(C)C)cc1` (single isomer, unassigned), the concentration for half-maximal inhibition (IC50) is 0.5 nM. Consider `CC(=O)Nc1ccc(C[C@H](NC(=O)[C@H](CO)NC(=O)[C@H](NC(=O)c2ccncc2)NC(=O)[C@@H](Cc2ccc(Cl)cc2)NC(=O)[C@@H](Cc2ccc3ccccc3c2)NC(C)=O)C(=O)N[C@H](Cc2ccc(NC(C)=O)cc2)C(=O)N[C@@H](CC(C)C)C(=O)N[C@@H](CCCCNC(C)C)C(=O)N2CCC[C@H]2C(=O)N[C@H](C)C(N)=O)cc1` (single isomer, unassigned), for which the IC50 worked out at 220 nM. In the case of `CC(=O)Nc1ccc(C[C@H](NC(=O)[C@H](CO)NC(=O)[C@@H](Cc2cccnc2)NC(=O)[C@@H](Cc2ccc(Cl)cc2)NC(=O)[C@@H](Cc2ccc3ccccc3c2)NC(C)=O)C(=O)N[C@H](Cc2ccc(NC(C)=O)cc2)C(=O)N[C@@H](CC(C)C)C(=O)N[C@@H](CCCCNC(C)C)C(=O)N2CCC[C@H]2C(=O)N[C@@H](NC=O)C(N)=O)cc1` (single isomer, unassigned) it was 0.62 nM; in that of `CC(=O)Nc1ccc(C[C@H](NC(=O)[C@H](CO)NC(=O)[C@@H](Cc2cccnc2)NC(=O)[C@H](NC(=O)[C@@H](Cc2ccc3ccccc3c2)NC(C)=O)N(C)C(=O)c2ccc(Cl)cc2)C(=O)N[C@H](Cc2ccc(NC(C)=O)cc2)C(=O)N[C@@H](CC(C)C)C(=O)N[C@@H](CCCCNC(C)C)C(=O)N2CCC[C@H]2C(=O)N[C@H](C)C(N)=O)cc1`, 1.2 nM; in that of `CC(=O)Nc1ccc(C[C@H](NC(=O)[C@H](CO)NC(=O)[C@@H](Cc2cccnc2)NC(=O)[C@@H](Cc2ccc(Cl)cc2)NC(=O)[C@@H](Cc2ccc3ccccc3c2)NC(C)=O)C(=O)N[C@H](Cc2ccc(NC(C)=O)cc2)C(=O)N[C@H](C(=O)N[C@@H](CCCCNC(C)C)C(=O)N2CCC[C@H]2C(=O)N[C@H](C)C(N)=O)N(C)C(=O)C(C)C)cc1`, 0.53 nM.

As for `CC(=O)Nc1ccc(C[C@H](NC(=O)[C@H](CO)NC(=O)[C@@H](NC(=O)c2ccncc2)NC(=O)[C@@H](Cc2ccc(Cl)cc2)NC(=O)[C@@H](Cc2ccc3ccccc3c2)NC(C)=O)C(=O)N[C@H](Cc2ccc(NC(C)=O)cc2)C(=O)N[C@@H](CC(C)C)C(=O)N[C@@H](CCCCNC(C)C)C(=O)N2CCC[C@H]2C(=O)N[C@H](C)C(N)=O)cc1` (single isomer, unassigned), the IC50 came out at 1.4 nM. With `CC(=O)Nc1ccc(C[C@H](NC(=O)[C@H](CO)NC(=O)[C@@H](Cc2cccnc2)NC(=O)[C@@H](Cc2ccc(Cl)cc2)NC(=O)[C@@H](Cc2ccc3ccccc3c2)NC(C)=O)C(=O)N[C@@H](C(=O)N[C@@H](CC(C)C)C(=O)N[C@@H](CCCCNC(C)C)C(=O)N2CCC[C@H]2C(=O)N[C@H](C)C(N)=O)N(C)C(=O)c2ccc(NC(C)=O)cc2)cc1` (mixture of isomers) the figure was 1.9 nM; with `CC(=O)Nc1ccc(C[C@H](NC(=O)[C@H](CO)NC(=O)[C@@H](Cc2cccnc2)NC(=O)[C@@H](Cc2ccc(Cl)cc2)NC(=O)[C@@H](Cc2ccc3ccccc3c2)NC(C)=O)C(=O)N[C@H](C(=O)N[C@@H](CC(C)C)C(=O)N[C@@H](CCCCNC(C)C)C(=O)N2CCC[C@H]2C(=O)N[C@H](C)C(N)=O)N(C)C(=O)c2ccc(NC(C)=O)cc2)cc1` (mixture of isomers), 5.3 nM; with `CC(=O)Nc1ccc(C[C@H](NC(=O)[C@H](CO)NC(=O)[C@@H](Cc2cccnc2)NC(=O)[C@@H](NC(=O)c2cn[nH]c2N)NC(=O)[C@@H](Cc2ccc3ccccc3c2)NC(C)=O)C(=O)N[C@H](Cc2ccc(NC(C)=O)cc2)C(=O)N[C@@H](CC(C)C)C(=O)N[C@@H](CCCCNC(C)C)C(=O)N2CCC[C@H]2C(=O)N[C@H](C)C(N)=O)cc1` (single isomer, unassigned), > 1000 nM. On to `CC(=O)Nc1ccc(C[C@H](NC(=O)[C@H](CO)NC(=O)[C@@H](Cc2cccnc2)NC(=O)[C@@H](Cc2ccc(Cl)cc2)NC(=O)[C@@H](Cc2ccc3ccccc3c2)NC(C)=O)C(=O)N[C@H](Cc2ccc(NC(C)=O)cc2)C(=O)N[C@@H](CC(C)C)C(=O)N[C@@H](CCCCNC(C)C)C(=O)N2CCC[C@H]2C(=O)N[C@H](N)C(N)=O)cc1`, for which the half-inhibitory concentration (IC50) amounted to 0.48 nM. In other words, the sub-nanomolar range. With `CC(=O)Nc1ccc(C[C@H](NC(=O)[C@H](CO)NC(=O)[C@H](NC(=O)c2cccnc2)NC(=O)[C@@H](Cc2ccc(Cl)cc2)NC(=O)[C@@H](Cc2ccc3ccccc3c2)NC(C)=O)C(=O)N[C@H](Cc2ccc(NC(C)=O)cc2)C(=O)N[C@@H](CC(C)C)C(=O)N[C@@H](CCCCNC(C)C)C(=O)N2CCC[C@H]2C(=O)N[C@H](C)C(N)=O)cc1` the figure was 0.76 nM. Compound `CC(=O)Nc1ccc(C[C@H](NC(=O)[C@H](CO)NC(=O)[C@@H](Cc2cccnc2)NC(=O)[C@@H](Cc2ccc(Cl)cc2)NC(=O)[C@@H](Cc2ccc3ccccc3c2)NC(C)=O)C(=O)N[C@H](Cc2ccc(NC(C)=O)cc2)C(=O)N[C@@H](CC(C)C)C(=O)N[C@@H](CCCCNC(C)C)C(=O)N2CCC[C@H]2C(=O)N[C@H](C(N)=O)N(C)C=O)cc1` yielded an IC50 of 0.67 nM.

In turn, `CC(=O)Nc1ccc(C[C@H](NC(=O)[C@@H](NC(=O)CO)NC(=O)[C@@H](Cc2cccnc2)NC(=O)[C@@H](Cc2ccc(Cl)cc2)NC(=O)[C@@H](Cc2ccc3ccccc3c2)NC(C)=O)C(=O)N[C@H](Cc2ccc(NC(C)=O)cc2)C(=O)N[C@@H](CC(C)C)C(=O)N[C@@H](CCCCNC(C)C)C(=O)N2CCC[C@H]2C(=O)N[C@H](C)C(N)=O)cc1` (single isomer, unassigned) had a concentration for half-maximal inhibition (IC50) of 0.056 nM. In the case of `CC(=O)Nc1ccc(C[C@H](NC(=O)[C@H](CO)NC(=O)[C@@H](Cc2cccnc2)NC(=O)[C@@H](Cc2ccc(Cl)cc2)NC(=O)[C@@H](Cc2ccc3ccccc3c2)NC(C)=O)C(=O)N[C@H](Cc2ccc(NC(C)=O)cc2)C(=O)N[C@@H](CNC(=O)C(C)C)C(=O)N[C@@H](CCCCNC(C)C)C(=O)N2CCC[C@H]2C(=O)N[C@H](C)C(N)=O)cc1` it was 2 nM. In the case of `CC(=O)Nc1ccc(C[C@@H](NC(=O)[C@H](NC(=O)[C@H](CO)NC(=O)[C@@H](Cc2cccnc2)NC(=O)[C@@H](Cc2ccc(Cl)cc2)NC(=O)[C@@H](Cc2ccc3ccccc3c2)NC(C)=O)N(C)C(=O)c2ccc(NC(C)=O)cc2)C(=O)N[C@@H](CC(C)C)C(=O)N[C@@H](CCCCNC(C)C)C(=O)N2CCC[C@H]2C(=O)N[C@H](C)C(N)=O)cc1` it was 0.43 nM.

The compound `CC(=O)Nc1ccc(C[C@H](NC(=O)[C@H](CO)NC(=O)[C@@H](Cc2cccnc2)NC(=O)[C@@H](Cc2ccc(Cl)cc2)NC(=O)[C@@H](NC(C)=O)NC(=O)c2ccc3ccccc3c2)C(=O)N[C@H](Cc2ccc(NC(C)=O)cc2)C(=O)N[C@@H](CC(C)C)C(=O)N[C@@H](CCCCNC(C)C)C(=O)N2CCC[C@H]2C(=O)N[C@H](C)C(N)=O)cc1` showed an IC50 of 3 nM. In the case of `CC(=O)Nc1ccc(C[C@H](NC(=O)[C@H](CO)NC(=O)[C@@H](Cc2cccnc2)NC(=O)[C@@H](Cc2ccc(Cl)cc2)NC(=O)[C@@H](Cc2ccc3ccccc3c2)NC(C)=O)C(=O)N[C@H](Cc2ccc(NC(C)=O)cc2)C(=O)N[C@@H](CC(C)C)C(=O)N[C@@H](CCCCNC(C)C)C(=O)N2CCC[C@H]2C(=O)N[C@H](C)C(N)=O)cc1` it was 0.3 nM; in that of `CC(=O)Nc1ccc(C[C@H](NC(=O)[C@H](NC(=O)[C@@H](Cc2cccnc2)NC(=O)[C@@H](Cc2ccc(Cl)cc2)NC(=O)[C@@H](Cc2ccc3ccccc3c2)NC(C)=O)N(C)C=O)C(=O)N[C@H](Cc2ccc(NC(C)=O)cc2)C(=O)N[C@@H](CC(C)C)C(=O)N[C@@H](CCCCNC(C)C)C(=O)N2CCC[C@H]2C(=O)N[C@H](C)C(N)=O)cc1` (single isomer, unassigned), 0.9 nM; in that of `CC(=O)Nc1ccc(C[C@H](NC(=O)[C@H](CO)NC(=O)[C@@H](Cc2cccnc2)NC(=O)[C@@H](Cc2ccc(Cl)cc2)NC(=O)[C@H](Cc2ccc3ccccc3c2)NC(C)=O)C(=O)N[C@H](Cc2ccc(NC(C)=O)cc2)C(=O)N[C@@H](CC(C)C)C(=O)N[C@@H](CCCCNC(C)C)C(=O)N2CCC[C@H]2C(=O)N[C@H](C)C(N)=O)cc1`, 0.64 nM. With `CC(=O)Nc1ccc(C[C@H](NC(=O)[C@H](CO)NC(=O)[C@@H](Cc2cccnc2)NC(=O)[C@@H](NC(=O)[C@@H](Cc2ccc3ccccc3c2)NC(C)=O)N(C)C(=O)c2ccc(Cl)cc2)C(=O)N[C@H](Cc2ccc(NC(C)=O)cc2)C(=O)N[C@@H](CC(C)C)C(=O)N[C@@H](CCCCNC(C)C)C(=O)N2CCC[C@H]2C(=O)N[C@H](C)C(N)=O)cc1` (mixture of isomers) the figure was 280 nM; with `CC(=O)Nc1ccc(C[C@H](NC(=O)[C@@H](NC=O)NC(=O)[C@@H](Cc2cccnc2)NC(=O)[C@@H](Cc2ccc(Cl)cc2)NC(=O)[C@@H](Cc2ccc3ccccc3c2)NC(C)=O)C(=O)N[C@H](Cc2ccc(NC(C)=O)cc2)C(=O)N[C@@H](CC(C)C)C(=O)N[C@@H](CCCCNC(C)C)C(=O)N2CCC[C@H]2C(=O)N[C@H](C)C(N)=O)cc1` (single isomer, unassigned), 0.63 nM; with `CC(=O)Nc1ccc(C[C@H](NC(=O)[C@H](CO)NC(=O)[C@@H](Cc2cccnc2)NC(=O)[C@@H](Cc2ccc(Cl)cc2)NC(=O)[C@@H](Cc2ccc3ccccc3c2)NC(C)=O)C(=O)N[C@H](Cc2ccc(NC(C)=O)cc2)C(=O)N[C@@H](CC(C)C)C(=O)N[C@@H](C(=O)N2CCC[C@H]2C(=O)N[C@H](C)C(N)=O)N(C)C(=O)CCNC(C)C)cc1` (single isomer, unassigned), 2.4 nM.

Values taken from ChEMBL document CHEMBL1130231, “Betidamino acid scan of the GnRH antagonist acyline” (J Med Chem, 1997).
